Data: ChEMBL document CHEMBL1122917, “Vinblastin-23-oyl amino acid derivatives: chemistry, physicochemical data, toxicity, and antitumor activities against P388 and L1210 leukemias” (J Med Chem, 1985)
Where “and” joins values, the source holds several entries; their conditions need not be identical. Equal entries are not always repeated.

Tests used:
Mus musculus [1] = assay: Percent increase in life span at dose 10 mg/kg/day in 7 mice implanted with P388 leukemia cell line for 1,8,15 schedule days; format: functional
Mus musculus [2] = assay: Percent increase in life span at dose 7 mg/kg/day in 9 mice implanted with P388 leukemia cell line for 1st schedule day; format: functional
Mus musculus [3] = assay: Percent increase in life span at dose 8 mg/kg/day in 7 mice implanted with P388 leukemia cell line for 1,8,15 schedule days from Exp-1; format: functional
Mus musculus [4] = assay: Number of survivors on 60th day at dose 8 mg/kg/day in 7 mice implanted with P388 leukemia cell line for 1,8.15 scheduled days from Exp-2; 0/10; format: functional
Mus musculus [5] = assay: Percent increase in life span of DBA2 mice after inoculation with L1210 leukemia intravenously at a dose of 10 mg/kg per day; format: functional; details: route intravenous
Mus musculus [6] = assay: Percent increase in life span at dose 6 mg/kg/day in 10 mice implanted with P388 leukemia cell line for 1st schedule day; format: functional
Mus musculus [7] = assay: Percent increase in life span at dose 10 mg/kg/day in 10 mice implanted with P388 leukemia cell line; format: functional
How it was run: (§1)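 Female DBA2 mice inoculated iv on day 0 with 10^4 P388 cells; single iv treatment on day 1 with drug as sulfate salt in physiological saline. Survival followed; %ILS from all deaths and survivors as (T/C × 100) − 100, maximal MST 30 days; survivors counted on days 30 and 60. Most experiments confirmed three times.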

Mus musculus [8] = assay: Number of survivors on 30th day at dose 4 mg/kg/day in 10 mice implanted with P388 leukemia cell line; 0 /10; format: functional
Mus musculus [9] = assay: Number of survivors of DBA2 mice on 60th day after inoculation with L1210 leukemia cell line intraperitoneally at a dose of 4 mg/kg/day; 0/10; format: functional; details: route intraperitoneal
Mus musculus [10] = assay: Number of survivors on 30th day at dose 3 mg/kg/day in 10 mice implanted with P388 leukemia cell line; 0 /10; format: functional
Mus musculus [11] = assay: Number of survivors of DBA2 mice on 30th day after inoculation with L1210 leukemia cell line intraperitoneally at a dose of 6 mg/kg/day; 0/10; format: functional; details: route intraperitoneal
Mus musculus [12] = assay: Percent increase in life span of BDF1 mice after inoculation with P388 leukemia intraperitoneally at a dose of 4 mg/kg per day; details: P388, ip
Mus musculus [13] = assay: Percent increase in life span at dose 55 mg/kg/day in 10 mice implanted with P388 leukemia cell line; format: functional; how it was run: as §1
Mus musculus [14] = assay: Percent increase in life span at dose 65 mg/kg/day in 7 mice implanted with P388 leukemia cell line for 1,8,15 schedule day in Exp-1; format: functional
Mus musculus [15] = assay: Percent increase in life span at dose 70 mg/kg/day in 10 mice implanted with P388 leukemia cell line; format: functional; how it was run: as §1
Mus musculus [16] = assay: Number of survivors on 30th day at dose 55 mg/kg/day in 10 mice implanted with P388 leukemia cell line; 7/10; format: functional
Mus musculus [17] = assay: 7 Percent increase in life span at dose 75 mg/kg/day in 7 mice implanted with P388 leukemia cell line for 1,8,15 schedule day in Exp-1; format: functional
Mus musculus [18] = assay: Number of survivors on 60th day at dose 60 mg/kg/day in 10 mice implanted with P388 leukemia cell line 1,5,9 scheduled days; 3/10; format: functional
Mus musculus [19] = assay: Number of survivors on 60th day at dose 58 mg/kg/day in 10 mice implanted with P388 leukemia cell line; 0/10; format: functional
Mus musculus [20] = assay: Number of survivors of DBA2 mice on 30th day after inoculation with L1210 leukemia cell line intravenously at a dose of 45 mg/kg/day; 0/10; format: functional; details: route intravenous
Mus musculus [21] = assay: Number of survivors on 60th day at dose 55 mg/kg/day in 10 mice implanted with P388 leukemia cell line; 1/10; format: functional
Mus musculus [22] = assay: Percent increase in life span at dose 40 mg/kg/day in 10 mice implanted with P388 leukemia cell line; format: functional; how it was run: as §1
Mus musculus [23] = assay: Percent increase in life span at dose 20 mg/kg/day in 10 mice implanted with P388 leukemia cell line; format: functional; how it was run: as §1
Mus musculus [24] = assay: Percent increase in life span at dose 65 mg/kg/day in 7 mice implanted with P388 leukemia cell line for 1,8,15 schedule day in Exp-2; format: functional
How it was run: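 Female DBA2 mice inoculated iv on day 0 with 10^5 P388 cells; iv dosing of sulfate salts in physiological saline on day 1 only or on days 1, 8 and 15. %ILS from all deaths and survivors as (T/C × 100) − 100, maximal MST 60 days; survivors scored on day 60.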

Mus musculus [25] = assay: Number of survivors on 60th day at dose 65 mg/kg/day in 10 mice implanted with P388 leukemia cell line for 1st scheduled day; 1/10; format: functional
Mus musculus [26] = assay: Percent increase in life span at dose 2 mg/kg/day in 10 mice implanted with P388 leukemia cell line for 1st scheduled day; format: functional
Mus musculus [27] = assay: Number of survivors of DBA2 mice on 60th day after inoculation with L1210 leukemia cell line intraperitoneally at a dose of 2.5 mg/kg/day; 0/10; format: functional; details: route intraperitoneal
Mus musculus [28] = assay: Number of survivors on 60th day at dose 2 mg/kg/day in 7 mice implanted with P388 leukemia cell line for 1,8,15 scheduled days; 0/11; format: functional
Mus musculus [29] = assay: Percent increase in life span at dose 2.5 mg/kg/day in 7 mice implanted with P388 leukemia cell line for 1,8,15 scheduled days from Exp-1; format: functional
Mus musculus [30] = assay: Percent increase in life span at dose 2.5 mg/kg/day in 7 mice implanted with P388 leukemia cell line for 1,8,15 scheduled days from Exp-2; format: functional
Mus musculus [31] = assay: Number of survivors of DBA2 mice on 30th day after inoculation with L1210 leukemia cell line intraperitoneally at a dose of 2.5 mg/kg/day; 0/10; format: functional; details: route intraperitoneal
Mus musculus [32] = assay: Number of survivors on 30th day at dose 5 mg/kg/day in 10 mice implanted with P388 leukemia cell line; 0/10; format: functional
Mus musculus [33] = assay: Number of survivors of DBA2 mice on 60th day after inoculation with L1210 leukemia cell line intravenously at a dose of 1 mg/kg/day; 0/10; format: functional; details: route intravenous
Mus musculus [34] = assay: Number of survivors of DBA2 mice on 30th day after inoculation with L1210 leukemia cell line intravenously at a dose of 0.5 mg/kg/day; 0/10; format: functional; details: route intravenous
Mus musculus [35] = assay: Number of survivors of DBA2 mice on 30th day after inoculation with L1210 leukemia cell line intravenously at a dose of 1 mg/kg/day; 0/10; format: functional; details: route intravenous
Mus musculus [36] = assay: Percent increase in life span at dose 1.5 mg/kg/day in 10 mice implanted with P388 leukemia cell line; format: functional
Mus musculus [37] = assay: Number of survivors of DBA2 mice on 30th day after inoculation with L1210 leukemia cell line intravenously at a dose of 5.5 mg/kg/day; 0/10; format: functional; details: route intravenous
Mus musculus [38] = assay: Number of survivors on 30th day at dose 0.5 mg/kg/day in 10 mice implanted with P388 leukemia cell line; 0/10; format: functional
Mus musculus [39] = assay: Number of survivors of DBA2 mice on 30th day after inoculation with L1210 leukemia cell line intravenously at a dose of 4.5 mg/kg/day; 0/10; format: functional; details: route intravenous

## CCOC(=O)[C@@H](NC(=O)[C@@]1(O)[C@H](O)[C@]2(CC)C=CCN3CC[C@@]4(c5cc([C@@]6(C(=O)OC)C[C@H]7C[N@](CCc8c6[nH]c6ccccc86)C[C@](O)(CC)C7)c(OC)cc5N(C)[C@@]14C)[C@@H]32)[C@@H](C)CC
Mus musculus [1]
  ILS at 10 mg/kg/day: 41%
Mus musculus [2]
  ILS at 7 mg/kg/day: 37%
Mus musculus [3]
  ILS at 8 mg/kg/day: 119%
Mus musculus [4]
  Survivors: 0
Mus musculus [5]
  ILS at 10 mg/kg/day: 27%
Mus musculus [6]
  ILS at 6 mg/kg/day: 74%

## CC[C@]1(O)C[C@@H]2CN(CCc3c([nH]c4ccccc34)[C@@](C(=O)OC)(c3cc4c(cc3OC)N(C)[C@H]3[C@@](O)(C(=O)OC)[C@H](OC(C)=O)[C@]5(CC)C=CCN6CC[C@]43[C@@H]65)C2)C1 [VINBLASTINE]
Mus musculus [7]
  ILS at 10 mg/kg/day: 81%
Mus musculus [8]
  Survivors: 0
Mus musculus [9]
  Survivors: 0
Mus musculus [10]
  Survivors: 0
Mus musculus [11]
  Survivors: 0
Mus musculus [12]
  ILS at 4 mg/kg/day: 0%

## CCOC(=O)[C@H](Cc1c[nH]c2ccccc12)NC(=O)[C@@]1(O)[C@H](O)[C@]2(CC)C=CCN3CC[C@@]4(c5cc([C@@]6(C(=O)OC)C[C@H]7C[N@](CCc8c6[nH]c6ccccc86)C[C@](O)(CC)C7)c(OC)cc5N(C)[C@@]14C)[C@@H]32
Mus musculus [13]
  ILS at 55 mg/kg/day: > 183%
Mus musculus [14]
  ILS at 65 mg/kg/day: 88%
Mus musculus [15]
  ILS at 70 mg/kg/day: 160%
Mus musculus [16]
  Survivors: 7
Mus musculus [17]
  ILS at 75 mg/kg/day: 108%
Mus musculus [18]
  Survivors: 3
Mus musculus [19]
  Survivors: 0
Mus musculus [20]
  Survivors: 0
Mus musculus [21]
  Survivors: 1
Mus musculus [22]
  ILS at 40 mg/kg/day: 58.8%
Mus musculus [23]
  ILS at 20 mg/kg/day: 43.9%
Mus musculus [24]
  ILS: 40% and 108%
Mus musculus [25]
  Survivors: 1

## CC[C@]1(O)C[C@@H]2CN(CCc3c([nH]c4ccccc34)[C@@](C(=O)OC)(c3cc4c(cc3OC)N(C)[C@H]3[C@@](O)(C(N)=O)[C@H](O)[C@]5(CC)C=CCN6CC[C@]43[C@@H]65)C2)C1 [VINDESINE]
Mus musculus [26]
  ILS at 2 mg/kg/day: 28%
Mus musculus [27]
  Survivors: 0
Mus musculus [28]
  Survivors: 0
Mus musculus [29]
  ILS at 2.5 mg/kg/day: 31%
Mus musculus [30]
  ILS at 2.5 mg/kg/day: 13%
Mus musculus [31]
  Survivors: 0
Mus musculus [32]
  Survivors: 0

## CC[C@]1(O)C[C@H]2CN(CCc3c([nH]c4ccccc34)[C@@](C(=O)OC)(c3cc4c(cc3OC)N(C=O)[C@H]3[C@@](O)(C(=O)OC)[C@H](OC(C)=O)[C@]5(CC)C=CCN6CC[C@]43[C@@H]65)C2)C1 [VINCRISTINE]
Mus musculus [33]
  Survivors: 0
Mus musculus [34]
  Survivors: 0
Mus musculus [35]
  Survivors: 0
Mus musculus [36]
  ILS at 1.5 mg/kg/day: 20.8%
Mus musculus [37]
  Survivors: 0
Mus musculus [38]
  Survivors: 0
Mus musculus [39]
  Survivors: 0
